Experimental data from ChEMBL document CHEMBL4177755, “Combating Drug-Resistant Fungi with Novel Imperfectly Amphipathic Palindromic Peptides” (J Med Chem, 2018).
The source made the active and inactive calls.

How the values were obtained:
Pichia kudriavzevii [1] = assay: Fungicidal activity against Candida krusei cgmcc 2.1857 after 96 hrs; type: functional; settings: cgmcc 2.1857, 96 h, read-out: MFC99.9
Procedure, shortened: (§1)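 Wells from the 48 h, 28 °C RPMI 1640/MOPS microdilution plates were plated on YM agar and incubated a further 48 h at 28 °C. MFC is the lowest concentration killing at least 99.9% of cells. Run in triplicate with three biological replicates.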

Candida albicans [2] = assay: Fungicidal activity against Candida albicans SP3903 after 96 hrs; type: functional; settings: SP3903, 96 h, read-out: MFC99.9
Procedure, shortened: (§2)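 After the 48 h, 28 °C broth microdilution in MOPS-buffered RPMI 1640 (inoculum (0.5−1) × 10^3 CFU/mL), 50 μL from each well was plated on YM agar for a further 48 h at 28 °C. MFC is the lowest concentration killing at least 99.9% of cells. Triplicate, three biological replicates.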

Candida albicans [3] = assay: Antifungal activity against Candida albicans cgmcc 2.2086 after 48 hrs by broth microdilution method; type: functional; settings: cgmcc 2.2086, 48 h
Procedure, shortened: (§3)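 Modified CLSI M27-A2 broth microdilution. Yeast at (0.5−1) × 10^3 CFU/mL in MOPS-buffered RPMI 1640 was mixed 1:1 with peptide serially diluted in 0.2% BSA and incubated 48 h at 28 °C. Absorbance was read at 492 nm; MIC is the lowest concentration inhibiting 95% of growth. Triplicate, three biological replicates.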

Candida albicans [4] = assay: Fungicidal activity against Candida albicans 58288 after 96 hrs; type: functional; settings: Candida albicans, 58288, 96 h; read-out: MFC99.9; procedure, shortened: as §2
Candida albicans [5] = assay: Fungicidal activity against Candida albicans SP3931 after 96 hrs; type: functional; settings: SP3931, 96 h, read-out: MFC99.9; procedure, shortened: as §2
Candida albicans [6] = assay: Fungicidal activity against Candida albicans isolated from alveolar fluid after 96 hrs; type: functional; settings: read-out: MFC99.9; procedure, shortened: as §2
Candida albicans [7] = assay: Antifungal activity against Candida albicans cgmcc 2.2086 in presence of NaCl by broth dilution method; type: functional
Candida albicans [8] = assay: Antifungal activity against Candida albicans SP3902 after 48 hrs by broth microdilution method; type: functional; settings: SP3902, 48 h; procedure, shortened: as §3
Candida albicans [9] = assay: Antifungal activity against Candida albicans 58288 after 48 hrs by broth microdilution method; type: functional; settings: Candida albicans, 58288, 48 h; procedure, shortened: as §3
Lipid bilayer [10] = assay: Binding affinity to phosphatidylcholine/phosphatidylethanolamine/phosphatidylinositol/ergosterol large unilamellar vesicle assessed as induction of calcein leakage at 2 to 32 uM after 15 mins by spectrofluorophotometric method
Procedure, shortened: (§4)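 Large unilamellar vesicles were made from PG/CL/PE (2:1:7), PC/PE/PI/ergosterol (5:4:1:2) or PC/cholesterol (10:1), loaded with 70 mM calcein in Tris/NaCl/EDTA buffer at pH 7.4, frozen and thawed 20 times, and extruded through 100 nm filters. Free dye was removed by gel filtration, and peptide-induced calcein release was measured.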

Pichia kudriavzevii [11] = assay: Antifungal activity against Candida krusei cgmcc 2.1857 after 48 hrs by broth microdilution method; type: functional; settings: cgmcc 2.1857, 48 h
Procedure, shortened: (§5)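 Modified CLSI M27-A2 broth microdilution. Yeast were suspended in MOPS-buffered RPMI 1640 at a final (0.5−1) × 10^3 CFU/mL and mixed 1:1 with peptide serially diluted in 0.2% BSA. Plates were incubated 48 h at 28 °C and read at A492. MIC is the lowest concentration giving 95% inhibition. Run in triplicate with three biological replicates.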

Candida albicans [12] = assay: Fungicidal activity against Candida albicans SP3876 after 96 hrs; type: functional; settings: SP3876, 96 h, read-out: MFC99.9; procedure, shortened: as §2
Candida albicans [13] = assay: Fungicidal activity against Candida albicans SP3902 after 96 hrs; type: functional; settings: SP3902, 96 h, read-out: MFC99.9; procedure, shortened: as §2
Candida albicans [14] = assay: Antifungal activity against Candida albicans isolated from alveolar fluid after 48 hrs by broth microdilution method; type: functional; procedure, shortened: as §3
Candida albicans [15] = assay: Antifungal activity against Candida albicans cgmcc 2.2086 in presence of ZnCl2 by broth dilution method; type: functional
Candida albicans [16] = assay: Antifungal activity against Candida albicans 14936 after 48 hrs by broth microdilution method; type: functional; settings: Candida albicans, 14936, 48 h; procedure, shortened: as §3
Candida albicans [17] = assay: Fungicidal activity against Candida albicans 14936 after 96 hrs; type: functional; settings: Candida albicans, 14936, 96 h; read-out: MFC99.9; procedure, shortened: as §2
Candida albicans [18] = assay: Fungicidal activity against fluconazole-resistant Candida albicans 17546 after 96 hrs; type: functional; settings: Candida albicans, 17546, 96 h; read-out: MFC99.9; procedure, shortened: as §2
Candida albicans [19] = assay: Antifungal activity against Candida albicans SP3876 after 48 hrs by broth microdilution method; type: functional; settings: SP3876, 48 h; procedure, shortened: as §3
Candida tropicalis [20] = assay: Antifungal activity against Candida tropicalis cgmcc 2.1975 after 48 hrs by broth microdilution method; type: functional; settings: cgmcc 2.1975, 48 h; procedure, shortened: as §5
Candida albicans [21] = assay: Antifungal activity against Candida albicans SP3903 after 48 hrs by broth microdilution method; type: functional; settings: SP3903, 48 h; procedure, shortened: as §3
Candida albicans [22] = assay: Antifungal activity against Candida albicans cgmcc 2.2086 in presence of CaCl2 by broth dilution method; type: functional
Candida tropicalis [23] = assay: Fungicidal activity against Candida tropicalis cgmcc 2.1975 after 96 hrs; type: functional; settings: cgmcc 2.1975, 96 h, read-out: MFC99.9; procedure, shortened: as §1
Candida albicans [24] = assay: Antifungal activity against Candida albicans cgmcc 2.2086 in presence of 25% human heat-inactivated serum by broth dilution method; type: functional
Candida albicans [25] = assay: Antifungal activity against Candida albicans cgmcc 2.2086 in presence of KCl by broth dilution method; type: functional
Candida albicans [26] = assay: Antifungal activity against Candida albicans cgmcc 2.2086 in presence of MgCl2 by broth dilution method; type: functional
Candida albicans [27] = assay: Antifungal activity against fluconazole-resistant Candida albicans 17546 after 48 hrs by broth microdilution method; type: functional; settings: Candida albicans, 17546, 48 h; procedure, shortened: as §3
Candida albicans [28] = assay: Antifungal activity against Candida albicans cgmcc 2.2086 in presence of 12.5% human heat-inactivated serum by broth dilution method; type: functional
Lipid bilayer [29] = assay: Binding affinity to phosphatidylcholine/cholesterol large unilamellar vesicle assessed as induction of calcein leakage at 2 to 32 uM after 15 mins by spectrofluorophotometric method; settings: 0.25 h; procedure, shortened: as §4
Candida parapsilosis [30] = assay: Antifungal activity against Candida parapsilosis cgmcc 2.3989 after 48 hrs by broth microdilution method; type: functional; settings: Lodderomyces parapsilosis, cgmcc 2.3989, 48 h; procedure, shortened: as §5
Candida albicans [31] = assay: Disruption of cytoplasmic membrane electrical potential in Candida albicans cgmcc 2.2086 at MFC after 800 secs by DiSC3-5 dye-based fluorescence spectrophotometric method; type: functional, organism-based
Procedure, shortened: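 Cells were loaded with the membrane potential-sensitive dye DiSC3-5, and its release on peptide treatment (various concentrations, including 1× MBC/MFC) was monitored as increasing fluorescence over 800 s.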

Candida albicans [32] = assay: Antifungal activity against Candida albicans cgmcc 2.2086 in presence of FeCl3 by broth dilution method; type: functional
Candida albicans [33] = assay: Antifungal activity against fluconazole-resistant Candida albicans 56214 after 48 hrs by broth microdilution method; type: functional; settings: Candida albicans, 56214, 48 h; procedure, shortened: as §3
Candida albicans [34] = assay: Antifungal activity against Candida albicans cgmcc 2.2086 in presence of NH4Cl by broth dilution method; type: functional
Candida albicans [35] = assay: Fungicidal activity against fluconazole-resistant Candida albicans 56452 after 96 hrs; type: functional; settings: Candida albicans, 56452, 96 h; read-out: MFC99.9; procedure, shortened: as §2
Candida albicans [36] = assay: Fungicidal activity against fluconazole-resistant Candida albicans 56214 after 96 hrs; type: functional; settings: Candida albicans, 56214, 96 h; read-out: MFC99.9; procedure, shortened: as §2
Candida albicans [37] = assay: Fungicidal activity against Candida albicans cgmcc 2.2086 after 96 hrs; type: functional; settings: cgmcc 2.2086, 96 h, read-out: MFC99.9; procedure, shortened: as §2
Candida albicans [38] = assay: Antifungal activity against Candida albicans cgmcc 2.2086 in presence of 50% human heat-inactivated serum by broth dilution method; type: functional
Candida parapsilosis [39] = assay: Fungicidal activity against Candida parapsilosis cgmcc 2.3989 after 96 hrs; type: functional; settings: Lodderomyces parapsilosis, cgmcc 2.3989, 96 h; read-out: MFC99.9; procedure, shortened: as §1
Candida albicans [40] = assay: Antifungal activity against Candida albicans SP3931 after 48 hrs by broth microdilution method; type: functional; settings: SP3931, 48 h; procedure, shortened: as §3
Candida albicans [41] = assay: Antifungal activity against fluconazole-resistant Candida albicans 56452 after 48 hrs by broth microdilution method; type: functional; settings: Candida albicans, 56452, 48 h; procedure, shortened: as §3

OC(Cn1cncn1)(Cn1cncn1)c1ccc(F)cc1F [FLUCONAZOLE]
4 µM: MIC95 (Candida tropicalis [20]) | MIC95 (Candida parapsilosis [30])
inactive: Activity (Lipid bilayer [10]) | Activity (Candida albicans [31])
64 µM: MFC (Pichia kudriavzevii [1]) | MFC (Candida albicans [2]) | MFC (Candida albicans [5]) | MIC95 (Pichia kudriavzevii [11])
16 µM: MIC95 (Candida albicans [8]) | MIC95 (Candida albicans [21])
2 µM: MIC95 (Candida albicans [14]) | MFC (Candida albicans [37]) | MIC (Candida albicans [38])
8 µM: MFC (Candida albicans [6]) | MIC95 (Candida albicans [9]) | MFC (Candida parapsilosis [39])
Not Active: Activity (Lipid bilayer [29])
32 µM: MIC95 (Candida albicans [16]) | MFC (Candida tropicalis [23])
1 µM: MIC95 (Candida albicans [3]) | MIC (Candida albicans [7]) | MIC (Candida albicans [15]) | MIC (Candida albicans [22]) | MIC (Candida albicans [24]) | MIC (Candida albicans [25]) | MIC (Candida albicans [26]) | MIC (Candida albicans [28]) | MIC (Candida albicans [32]) | MIC (Candida albicans [34]) | MIC95 (Candida albicans [40])
> 64 µM: MFC (Candida albicans [4]) | MFC (Candida albicans [12]) | MFC (Candida albicans [13]) | MFC (Candida albicans [17]) | MFC (Candida albicans [18]) | MIC95 (Candida albicans [19]) | MIC95 (Candida albicans [27]) | MIC95 (Candida albicans [33]) | MFC (Candida albicans [35]) | MFC (Candida albicans [36]) | MIC95 (Candida albicans [41])
